This experiment concerns the target T1, Nuclear factor NF-kappa-B p105 subunit (Homo sapiens, UniProt P19838).
T1 sequence (P19838 whole entry): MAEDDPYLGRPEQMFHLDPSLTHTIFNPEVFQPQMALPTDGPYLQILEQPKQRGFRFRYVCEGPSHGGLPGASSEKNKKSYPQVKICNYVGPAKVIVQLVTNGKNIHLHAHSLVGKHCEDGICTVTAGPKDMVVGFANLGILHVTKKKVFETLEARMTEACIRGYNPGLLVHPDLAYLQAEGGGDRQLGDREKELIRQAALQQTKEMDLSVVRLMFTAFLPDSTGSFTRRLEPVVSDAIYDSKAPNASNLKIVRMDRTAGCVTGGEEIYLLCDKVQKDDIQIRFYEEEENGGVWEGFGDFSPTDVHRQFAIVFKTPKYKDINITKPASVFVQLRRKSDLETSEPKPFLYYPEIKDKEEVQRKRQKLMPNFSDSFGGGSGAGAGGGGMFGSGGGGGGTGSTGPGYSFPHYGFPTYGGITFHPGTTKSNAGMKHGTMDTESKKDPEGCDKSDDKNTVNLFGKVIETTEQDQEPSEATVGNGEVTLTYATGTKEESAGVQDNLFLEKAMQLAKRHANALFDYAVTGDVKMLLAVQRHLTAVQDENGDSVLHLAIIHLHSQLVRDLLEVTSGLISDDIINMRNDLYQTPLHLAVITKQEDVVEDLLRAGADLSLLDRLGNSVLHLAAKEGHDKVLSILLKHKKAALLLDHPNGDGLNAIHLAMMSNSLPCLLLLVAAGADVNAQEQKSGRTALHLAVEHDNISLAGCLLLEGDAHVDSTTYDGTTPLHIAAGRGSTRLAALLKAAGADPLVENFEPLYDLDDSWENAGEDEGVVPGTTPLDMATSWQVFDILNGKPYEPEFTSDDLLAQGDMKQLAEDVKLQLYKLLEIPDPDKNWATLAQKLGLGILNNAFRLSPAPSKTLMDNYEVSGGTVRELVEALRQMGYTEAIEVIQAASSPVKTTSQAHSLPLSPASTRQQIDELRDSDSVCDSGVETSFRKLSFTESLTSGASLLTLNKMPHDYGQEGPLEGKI
Kind of experiment: Inhibition of human NF-kappaB p50/DNA interaction using 32P-labeled oligonucleotides as substrate preincubated for 20 mins before substrate addition measured after 20 mins by electrophoretic mobility shift assay. The method, boiled down:
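Probe: NF-κB site dsDNA (5′-CGC TGG GGA CTT TCC ACG G-3′) end-labeled with γ32P-ATP/T4 kinase, annealed. 10 ng human p50 (± 10 ng p65) preincubated with compound 20 min RT in buffer TF + 5% glycerol, 1 mM DTT; 0.25 ng probe added, 20 min RT; run on 6% polyacrylamide, 0.25× TBE, 200 V.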
The term EC50 denotes the concentration needed to bring the measured effect to its halfway point. Turning to `Cc1c(CC(=O)Nc2cccc(C(=O)O)c2)c(=O)oc2c(C)c3oc4c(c3cc12)CCCC4`, the EC50 came out at 70 µM.

Regarding `Cc1c(CCC(=O)Nc2ccc(CC(=O)O)cc2)c(=O)oc2cc3occ(C(C)(C)C)c3cc12`, the EC50 amounted to 80 µM.

On to `Cc1c(CC(=O)Nc2cccc(C(=O)O)c2)c(=O)oc2cc3oc4c(c3cc12)CCCC4`, for which the EC50 is 100 µM.

Turning to `Cc1oc2cc3oc(=O)c(CC(=O)Nc4cccc(C(=O)O)c4)c(C)c3cc2c1C`, the EC50 came to 700 µM.

Regarding `Cc1c(CCC(=O)Nc2ccccc2C(=O)O)c(=O)oc2cc3occ(C(C)(C)C)c3cc12`, the EC50 came to 60 µM.

Turning to `Cc1c(CC(=O)NCCCC(=O)O)c(=O)oc2c(C)c3occ(C(C)(C)C)c3cc12`, the EC50 was 600 µM.

On to `Cc1c(CC(=O)Nc2ccc(C(N)=O)cc2)c(=O)oc2c(C)c3oc4c(c3cc12)CCCC4`, for which the EC50 is 700 µM.

Take `Cc1c(CCC(=O)NC(Cc2ccccc2)C(=O)O)c(=O)oc2cc3occ(C(C)(C)C)c3cc12` (racemic): the EC50 amounted to 100 µM.

Regarding `O=c1ccc2c(-c3ccccc3S(=O)(=O)O)c3ccc(O)c(O)c3oc-2c1O` [PYROGALLOL RED], the EC50 worked out at 30 µM.

Consider `Cc1oc2cc3oc(=O)c(CCC(=O)Nc4cccc(C(=O)O)c4)c(C)c3cc2c1C`, for which the EC50 is 600 µM.

With `Cc1c(CCC(=O)NCc2ccccc2Cl)c(=O)oc2c(C)c3occ(C(C)(C)C)c3cc12`, the EC50 was 4000 µM.

As to `Cc1c(CCC(=O)Nc2cccc(C(=O)O)c2)c(=O)oc2c(C)c3oc4c(c3cc12)CCCC4`, the EC50 worked out at 100 µM.

For `Cc1c(CCC(=O)NC(Cc2ccccc2)C(=O)O)c(=O)oc2cc3oc4c(c3cc12)CCCC4` (racemic), the EC50 is 100 µM.

As for `O=C1C=C/C(=C(/c2ccc(O)c(O)c2)c2ccccc2S(=O)(=O)O)C=C1O` [PYROCATECHOL VIOLET], the EC50 was found to be 50 µM.

For `Cc1oc2c(C)c3oc(=O)c(CC(=O)NC(Cc4ccccc4)C(=O)O)c(C)c3cc2c1C` (racemic), the EC50 amounted to 600 µM.

Turning to `Cc1c(CC(=O)Nc2cccc(C(=O)O)c2)c(=O)oc2cc3occ(C(C)(C)C)c3cc12`, the EC50 stood at 10 µM.

Consider `Cc1oc2c(C)c3oc(=O)c(CCC(=O)Nc4ccc(C(=O)O)cc4)c(C)c3cc2c1C`, for which the EC50 was determined as 60 µM.

`Cc1c(CC(=O)NCc2ccccc2Cl)c(=O)oc2c(C)c3occ(C(C)(C)C)c3cc12`: the EC50 turned out to be 5000 µM.

As for `Cc1c(CCC(=O)Nc2ccc(C(=O)O)cc2)c(=O)oc2c(C)c3occ(C(C)(C)C)c3cc12`, the EC50 is 40 µM.

For the compound `Cc1c(CC(=O)Nc2ccccc2C(=O)O)c(=O)oc2cc3occ(C(C)(C)C)c3cc12`, the EC50 worked out at 80 µM.

For `Cc1c(CCC(=O)Nc2ccc(C(N)=O)cc2)c(=O)oc2c(C)c3oc4c(c3cc12)CCCC4`, the EC50 was 700 µM.

Turning to `Cc1c(CCC(=O)Nc2cccc(C(=O)O)c2)c(=O)oc2cc3occ(C(C)(C)C)c3cc12`, the EC50 was 60 µM.

For `Cc1c(CCC(=O)Nc2cccc(C(=O)O)c2)c(=O)oc2cc3oc4c(c3cc12)CCCC4`, the EC50 stood at 100 µM.

For the compound `Cc1oc2cc3oc(=O)c(CC(=O)Nc4ccc(C(=O)O)cc4)c(C)c3cc2c1C`, the EC50 is 40 µM.

For `Cc1c(CC(=O)Nc2ccc(CC(=O)O)cc2)c(=O)oc2cc3occ(C(C)(C)C)c3cc12`, the EC50 was 530 µM.

Take `CC(=O)Nc1ccc(NC(=O)Cc2c(C)c3cc4c5c(oc4c(C)c3oc2=O)CCCC5)cc1`: the EC50 stood at 3000 µM.

Regarding `CC1=C/C(=C(/c2cc(C)c(O)c(C(=O)O)c2)c2c(Cl)ccc(S(=O)(=O)O)c2Cl)C=C(C(=O)O)C1=O` [CHROME AZUROL S], the EC50 came to 100 µM.

On to `Cc1oc2c(C)c3oc(=O)c(CCC(=O)NC(Cc4ccccc4)C(=O)O)c(C)c3cc2c1C` (racemic), for which the EC50 was 1000 µM.

For the compound `Cc1c(CCC(=O)Nc2ccc(C(=O)O)cc2)c(=O)oc2c(C)c3oc4c(c3cc12)CCCC4`, the EC50 stood at 60 µM.

For the compound `Cc1c(CC(=O)Nc2cccc(C(F)(F)F)c2)c(=O)oc2c(C)c3oc4c(c3cc12)CCCC4`, the EC50 came out at 3000 µM.

`Cc1coc2c(C)c3oc(=O)c(CC(=O)NCc4ccccc4Cl)c(C)c3cc12`: the EC50 was found to be 800 µM.

For the compound `O=C1C=CC(=C(c2ccc(O)cc2)c2ccc(O)cc2)C=C1` [AURIN], the half-maximal effective concentration (EC50) was 50 µM.

As for `Cc1c(CCC(=O)Nc2cccc(C(F)(F)F)c2)c(=O)oc2c(C)c3oc4c(c3cc12)CCCC4`, the EC50 was over 10000 µM.

With `Cc1c(CC(=O)NC(Cc2ccccc2)C(=O)O)c(=O)oc2cc3occ(C(C)(C)C)c3cc12` (configuration not stated), the EC50 came to 600 µM.

On to `Cc1oc2c(C)c3oc(=O)c(CCC(=O)Nc4cccc(C(=O)O)c4)c(C)c3cc2c1C`, for which the EC50 is 80 µM.

As for `Cc1c(CC(=O)O)c(=O)oc2c(C)c3occ(C(C)(C)C)c3cc12`, the EC50 worked out at 800 µM.

For the compound `Cc1c(CC(=O)Nc2ccc(NS(C)(=O)=O)cc2)c(=O)oc2c(C)c3oc4c(c3cc12)CCCC4`, the EC50 was determined as 700 µM.

In the case of `Cc1c(CC(=O)NC(Cc2ccccc2)C(=O)O)c(=O)oc2cc3oc4c(c3cc12)CCCC4` (racemic), the EC50 was determined as 80 µM.

With `Cc1c(CCC(=O)Nc2ccc(NS(C)(=O)=O)cc2)c(=O)oc2c(C)c3oc4c(c3cc12)CCCC4`, the EC50 is 1000 µM.

Regarding `Cc1oc2c(C)c3oc(=O)c(CC(=O)Nc4ccc(C(=O)O)cc4)c(C)c3cc2c1C`, the EC50 was 100 µM.

Regarding `Cc1c(CC(=O)Nc2ccc(C(=O)O)cc2)c(=O)oc2c(C)c3occ(C(C)(C)C)c3cc12`, the EC50 worked out at 60 µM.

Consider `Cc1c(CCC(=O)Nc2ccc(C(=O)O)cc2)c(=O)oc2cc3oc4c(c3cc12)CCCC4`, for which the EC50 worked out at 10 µM.

On to `CC(=O)Nc1ccc(NC(=O)CCc2c(C)c3cc4c5c(oc4c(C)c3oc2=O)CCCC5)cc1`, for which the EC50 turned out to be 1000 µM.

Take `Cc1oc2c(C)c3oc(=O)c(CC(=O)O)c(C)c3cc2c1C`: the EC50 stood at 6000 µM.

Regarding `Cc1c(CC(=O)O)c(=O)oc2cc3occ(C(C)(C)C)c3cc12`, the EC50 is 800 µM.

With `Cc1c(CC(=O)Nc2cccc(O)c2)c(=O)oc2c(C)c3oc4c(c3cc12)CCCC4`, the EC50 was found to be 3000 µM.

As to `Cc1c(CCC(=O)Nc2ccc(O)cc2)c(=O)oc2c(C)c3oc4c(c3cc12)CCCC4`, the EC50 stood at 3000 µM.

In the case of `Cc1c(CC(=O)Nc2ccc(O)cc2)c(=O)oc2c(C)c3oc4c(c3cc12)CCCC4`, the EC50 came to 700 µM.

Take `Cc1c(CC(=O)NC(Cc2ccccc2)C(=O)O)c(=O)oc2c(C)c3oc4c(c3cc12)CCCC4` (racemic): the EC50 amounted to 1000 µM.

As for `Cc1oc2c(C)c3oc(=O)c(CC(=O)Nc4cccc(C(=O)O)c4)c(C)c3cc2c1C`, the EC50 was found to be 600 µM.

With `Cc1c(CC(=O)Nc2ccc(C(=O)O)cc2)c(=O)oc2c(C)c3oc4c(c3cc12)CCCC4`, the EC50 stood at 100 µM.

For the compound `Cc1c(CCC(=O)Nc2ccc(C(=O)O)cc2)c(=O)oc2cc3occ(C(C)(C)C)c3cc12`, the EC50 is 60 µM.

On to `Cc1c(CCC(=O)NC(Cc2ccccc2)C(=O)O)c(=O)oc2c(C)c3occ(C(C)(C)C)c3cc12` (racemic), for which the EC50 was 60 µM.

On to `Cc1c(CCC(=O)Nc2ccc(N)cc2)c(=O)oc2c(C)c3oc4c(c3cc12)CCCC4`, for which the EC50 is 3000 µM.

Regarding `Cc1c(CCC(=O)NCc2ccc(C(=O)O)cc2)c(=O)oc2cc3occ(C(C)(C)C)c3cc12`, the EC50 was determined as 670 µM.

Consider `Cc1c(CC(=O)NCc2ccc(C(=O)O)cc2)c(=O)oc2cc3occ(C(C)(C)C)c3cc12`, for which the EC50 turned out to be 600 µM.

In the case of `Cc1c(CCC(=O)Nc2cccc(O)c2)c(=O)oc2c(C)c3oc4c(c3cc12)CCCC4`, the EC50 was found to be 700 µM.

Source of the values: ChEMBL document CHEMBL2321870, “Psoralen derivatives as inhibitors of NF-κB/DNA interaction: synthesis, molecular modeling, 3D-QSAR, and biological evaluation” (J Med Chem, 2013).
